We go through eight compounds from ChEMBL document CHEMBL1135573, “New stereocontrolled synthesis and biological evaluation of 5-(1'-hydroxyalkyl)-3-methylidenetetrahydro-2-furanones as potential cytotoxic agents” (J Med Chem, 2002).

One series has as its system L1210. The experiment in a line: Compound was evaluated for in vitro cytotoxic activity against mouse L-1210 leukemia cell line. The format is functional, cell-based.
A further series has as its system HL-60. The series is described as follows: Compound was evaluated for in vitro cytotoxic activity against human HL-60 leukemia cell line. In kind it is functional, cell-based.
Series [1] is described as follows: Partition coefficient (logP). The format is physicochemical. The note with it: octanol/water. The essentials: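 log P (1-octanol/water) computed with a standard software package. For one analogue it was also measured by a spectrophotometric method.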

pIC50: −log10 of the molar value.

One may read the pIC50 as the negative decadic logarithm of the IC50, by convention in mol/L. A low value points to a large IC50. For the compound `C=C1C[C@H]([C@H](C)O)OC1=O`, the pIC50 in the series with L1210 (Mus musculus, L1210) was 4.76; with HL-60 (Homo sapiens, HL-60), 4.33.
For `C=C1C[C@H]([C@@H](O)c2ccccc2)OC1=O` the same measures were 5.12 and 4.39.
Broadly, the logP is a log measure of how a compound divides between an organic and an aqueous phase. Lower therefore signals lower lipophilicity. With `C=C1C[C@H]([C@H](O)CCC)OC1=O`, the pIC50 in the series with L1210 (Mus musculus, L1210) was 4.73; with HL-60 (Homo sapiens, HL-60), 4.28. For the same compound, in series [1], the lipophilicity (logP) was 1.59.
For `C=C1C[C@H]([C@H](O)c2ccccc2)OC1=O`, the pIC50 is 5.16 in the series with L1210 (Mus musculus, L1210); 5.10 with L1210 (l1210); 4.44 in the series with HL-60 (Homo sapiens, HL-60). This compound came in with a logP in series [1] of 1.8.
Regarding `C=C1C[C@H]([C@@H](C)O)OC1=O`, the pIC50 in the series with L1210 (Mus musculus, L1210) was 4.71; in the series with HL-60 (Homo sapiens, HL-60), 4.33. This compound registered a logP in series [1] of 0.55.
For `C=C1C[C@](C)(CO)OC1=O` the same measures were 4.57, 4.29 and 0.44.
`C=C1C[C@H]([C@@H](O)CCC)OC1=O`: the pIC50 with L1210 (Mus musculus, L1210) is 4.77; in the series on HL-60 (Homo sapiens, HL-60) it was 4.28.
CARBOPLATIN: the values for the pIC50 in the series with L1210 (l1210) and with HL-60 (hl-60) were 5.01 and 5.54, respectively.
